According to ChEMBL document CHEMBL4715780, “Biological evaluation of tetracationic compounds based on two 1,4-diazabicyclo[2.2.2]octane moieties connected by different linkers” (Bioorg Med Chem, 2016):

How the values were obtained:
[1] = test system: Staphylococcus aureus; assay: Antibacterial activity against […] Staphylococcus aureus ATCC 25923 assessed as bacterial growth inhibition by CLSI protocol based serial microdilution method; assay type: functional
[2] = test system: Pseudomonas aeruginosa; assay: Antibacterial activity against Pseudomonas aeruginosa ATCC 9027 assessed as concentration required to inhibit visible growth by CLSI protocol based serial microdilution method; assay type: functional
[3] = test system: Escherichia coli; assay: Antibacterial activity against Escherichia coli ATCC 25922 assessed as concentration required to inhibit visible growth by CLSI protocol based serial microdilution method; assay type: functional
[4] = test system: Citrobacter freundii; assay: Antibacterial activity against Citrobacter freundii ATCC 8090 assessed as concentration required to inhibit visible growth by CLSI protocol based serial microdilution method; assay type: functional
[5] = test system: Citrobacter freundii; assay: Antibacterial activity against Citrobacter freundii ATCC 8090 assessed as bacterial growth inhibition by CLSI protocol based serial microdilution method; assay type: functional
[6] = test system: Staphylococcus aureus; assay: Antibacterial activity against methicillin-resistant Staphylococcus aureus CEMTC 707 assessed as concentration required to inhibit visible growth by CLSI protocol based serial microdilution method; assay type: functional
[7] = test system: Staphylococcus aureus; assay: Antibacterial activity against methicillin-resistant Staphylococcus aureus CEMTC 1695 assessed as concentration required to inhibit visible growth by CLSI protocol based serial microdilution method; assay type: functional
[8] = test system: Staphylococcus aureus; assay: Antibacterial activity against methicillin-resistant Staphylococcus aureus CEMTC 1733 assessed as bacterial growth inhibition by CLSI protocol based serial microdilution method; assay type: functional
[9] = test system: Pseudomonas aeruginosa; assay: Bactericidal activity against Pseudomonas aeruginosa ATCC 9027 assessed as colony forming unit at 10 ug/ml measured at 2 hrs by time kill assay (reference value: 3.6 x 10^5 CFU/ml); assay type: functional; details: dose 10 µg/ml
How it was run: (§1)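 Overnight Pseudomonas aeruginosa culture adjusted in Mueller–Hinton broth to about 2.5 × 10⁵ CFU/mL. Compound added at 2.5, 5 or 10 µg/mL, then incubated at 37 °C with shaking (580 rpm) for 22 h. Viable colonies counted on plates at 2, 4, 6, 8 and 22 h. Quantification limit 100 CFU/mL; triplicate.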

[10] = test system: Pseudomonas aeruginosa; assay: Bactericidal activity against Pseudomonas aeruginosa ATCC 9027 assessed as colony forming unit at 10 ug/ml measured at 4 hrs by time kill assay (reference value: 1.2 x 10^7 CFU/ml); assay type: functional; details: dose 10 µg/ml; how it was run: as §1
[11] = test system: Pseudomonas aeruginosa; assay: Bactericidal activity against Pseudomonas aeruginosa ATCC 9027 assessed as colony forming unit at 10 ug/ml measured at 8 hrs by time kill assay (reference value: 2.7 x 10^8 CFU/ml); assay type: functional; details: dose 10 µg/ml; how it was run: as §1
[12] = test system: Pseudomonas aeruginosa; assay: Bactericidal activity against Pseudomonas aeruginosa ATCC 9027 assessed as colony forming unit at 10 ug/ml measured at 22 hrs by time kill assay (reference value: 1.7 x 10^9 CFU/ml); assay type: functional; details: dose 10 µg/ml; how it was run: as §1
[13] = test system: Pseudomonas aeruginosa; assay: Bactericidal activity against Pseudomonas aeruginosa ATCC 9027 assessed as colony forming unit at 5 ug/ml measured at 2 hrs by time kill assay (reference value: 3.6 x 10^5 CFU/ml); assay type: functional; details: dose 5 µg/ml; how it was run: as §1
[14] = test system: Pseudomonas aeruginosa; assay: Bactericidal activity against Pseudomonas aeruginosa ATCC 9027 assessed as colony forming unit at 5 ug/ml measured at 4 hrs by time kill assay (reference value: 1.2 x 10^7 CFU/ml); assay type: functional; details: dose 5 µg/ml; how it was run: as §1
[15] = test system: Pseudomonas aeruginosa; assay: Bactericidal activity against Pseudomonas aeruginosa ATCC 9027 assessed as colony forming unit at 2.5 ug/ml measured at 8 hrs by time kill assay (reference value: 2.7 x 10^8 CFU/ml); assay type: functional; details: dose 2.5 µg/ml; how it was run: as §1
[16] = test system: Pseudomonas aeruginosa; assay: Bactericidal activity against Pseudomonas aeruginosa ATCC 9027 assessed as reduction in colony forming unit at 10 ug/ml measured at 2 hrs by time kill assay relative to control; assay type: functional; design: scale not given: the % may be the effect or the level left; details: dose 10 µg/ml; how it was run: as §1
[17] = test system: Pseudomonas aeruginosa; assay: Bactericidal activity against Pseudomonas aeruginosa ATCC 9027 assessed as reduction in colony forming unit at 10 ug/ml measured at 6 hrs by time kill assay relative to control; assay type: functional; design: scale not given: the % may be the effect or the level left; details: dose 10 µg/ml; how it was run: as §1
[18] = test system: Pseudomonas aeruginosa; assay: Bactericidal activity against Pseudomonas aeruginosa ATCC 9027 assessed as reduction in colony forming unit at 5 ug/ml measured at 22 hrs by time kill assay relative to control; assay type: functional; design: scale not given: the % may be the effect or the level left; details: dose 5 µg/ml; how it was run: as §1
[19] = test system: Staphylococcus aureus; assay: Bactericidal activity against […] Staphylococcus aureus ATCC 25923 assessed as colony forming unit at 5 ug/ml measured at 6 hrs by time kill assay (reference value: 1.2 x 10^6 CFU/ml); assay type: functional; details: dose 5 µg/ml
How it was run: (§2)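 S. aureus overnight culture was adjusted in MHB to ~8 × 10⁵ CFU/mL. Compound was added and the mixture incubated at 37 °C with shaking (580 rpm) for 22 h. Aliquots were plated for colony counts at 2, 4, 6, 8 and 22 h, with a quantification limit of 100 CFU/mL. Runs were done in triplicate.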

[20] = test system: Staphylococcus aureus; assay: Bactericidal activity against […] Staphylococcus aureus ATCC 25923 assessed as colony forming unit at 5 ug/ml measured at 8 hrs by time kill assay (reference value: 2.7 x 10^8 CFU/ml); assay type: functional; details: dose 5 µg/ml; how it was run: as §2
[21] = test system: Staphylococcus aureus; assay: Bactericidal activity against […] Staphylococcus aureus ATCC 25923 assessed as colony forming unit at 5 ug/ml measured at 22 hrs by time kill assay (reference value: 2.9 x 10^9 CFU/ml); assay type: functional; details: dose 5 µg/ml; how it was run: as §2
[22] = test system: Staphylococcus aureus; assay: Bactericidal activity against […] Staphylococcus aureus ATCC 25923 assessed as colony forming unit at 2.5 ug/ml measured at 4 hrs by time kill assay (reference value: 7.8 x 10^6 CFU/ml); assay type: functional; details: dose 2.5 µg/ml; how it was run: as §2
[23] = test system: Staphylococcus aureus; assay: Bactericidal activity against […] Staphylococcus aureus ATCC 25923 assessed as colony forming unit at 1.25 ug/ml measured at 4 hrs by time kill assay (reference value: 7.8 x 10^6 CFU/ml); assay type: functional; details: dose 1.25 µg/ml; how it was run: as §2
[24] = test system: Staphylococcus aureus; assay: Bactericidal activity against […] Staphylococcus aureus ATCC 25923 assessed as colony forming unit at 1.25 ug/ml measured at 8 hrs by time kill assay (reference value: 2.7 x 10^8 CFU/ml); assay type: functional; details: dose 1.25 µg/ml; how it was run: as §2
[25] = Cytotoxicity against human MCF7 cells assessed as reduction in cell viability measured after 24 hrs by MTT assay; assay type: cell-based
How it was run: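 HEK293T or MCF-7 cells in IMDM with 10% FBS, seeded at 20,000 per well and grown overnight. Compounds at […] in fresh medium for 24 h at 37 °C, 5% CO₂. MTT then added for 4 h, precipitate dissolved overnight in SDS-HCl, absorbance read at 570 nm. Viability expressed relative to untreated cells, giving CC₅₀. Duplicate wells, at least two independent repeats.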

[26] = Selectivity index, ratio of CC50 for HEK293T cells assessed as reduction in cell viability measured after 24 hrs by MTT assay to MIC for Pseudomonas aeruginosa ATCC 9027 assessed as bacterial growth inhibition by CLSI protocol based serial microdilution method; assay type: toxicity; details: human, read-out: Selectivity Index
[27] = Cytotoxicity against MDCK cells assessed as cell death incubated for 48 hrs by MTT assay; assay type: cell-based, Canis lupus familiaris; details: dog
[28] = Selectivity index, ratio of CC50 for MDCK cells to EC50 for Influenza A virus (A/Puerto Rico/8/34 (H1N1)) infected in MDCK cells; assay type: toxicity, cell-based; details: dog, read-out: Ratio CC50/EC50
How it was run: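 Ratio of CC₅₀ to EC₅₀, both in MDCK cells, with cytotoxicity run in parallel with the antiviral assay. EC₅₀ is the concentration halving virus production (0.3 log₁₀ EID₅₀ titre drop). It was obtained after 1 h compound pre-incubation, infection, 48 h at 37 °C, and hemagglutination read-out with 1% chicken erythrocytes.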

SMILES	MIC [1]	MBC [2]	MBC [3]	MBC [4]	MIC [5]	MBC [6]	MBC [7]	MIC [8]	Activity [9]	Activity [10]	Activity [11]	Activity [12]	Activity [13]	Activity [14]	Activity [15]	Activity [16]	Activity [17]	Activity [18]	Activity [19]	Activity [20]	other results
CCCCCCCCCCCC[N+]12CC[N+](CCC[N+]34CC[N+](CCCCCCCCCCCC)(CC3)CC4)(CC1)CC2	0.3 µg/mL	3.1 µg/mL	3.1 µg/mL	3.1 µg/mL	1.6 µg/mL	1 µg/mL	1 µg/mL	1 µg/mL	<100 CFU/ml	<100 CFU/ml	<100 CFU/ml	<100 CFU/ml	<100 CFU/ml	<100 CFU/ml	<100 CFU/ml	>=99.9%	>=99.9%	>=99.9%	<100 CFU/ml	<100 CFU/ml	Activity [21]: <100 CFU/ml; Activity [22]: <100 CFU/ml; Activity [23]: <100 CFU/ml; Activity [24]: <100 CFU/ml; CC50 at 24 h [25]: 5 µg/mL; selectivity ratio at 24 h [26]: 4; CC50 at 48 h [27]: 12.8 µg/mL; selectivity ratio [28]: 7
CCCCCCCCCCCC[N+]12CC[N+](Cc3ccccc3C[N+]34CC[N+](CCCCCCCCCCCC)(CC3)CC4)(CC1)CC2	0.6 µg/mL	3.1 µg/mL	3.1 µg/mL	1.6 µg/mL	1.6 µg/mL	1 µg/mL	1 µg/mL	1 µg/mL	<100 CFU/ml	<100 CFU/ml	<100 CFU/ml	<100 CFU/ml	130 CFU/ml	<100 CFU/ml	300 CFU/ml	≥ 99.9%	>=99.9%	>=99.9%	<100 CFU/ml	<100 CFU/ml	Activity [21]: <100 CFU/ml; Activity [22]: <100 CFU/ml; Activity [23]: <100 CFU/ml; Activity [24]: <100 CFU/ml; CC50 at 24 h [25]: 4 µg/mL; selectivity ratio at 24 h [26]: 3; CC50 at 48 h [27]: 1.9 µg/mL; selectivity ratio [28]: 2
